Data published in ChEMBL document CHEMBL2176969, “O2-sulfonylethyl protected isopropylamine diazen-1-ium-1,2-diolates as nitroxyl (HNO) donors: synthesis, β-elimination fragmentation, HNO release, positive inotropic properties, and blood pressure lowering studies” (J Med Chem, 2012).
Activity calls are given as the source filed them. The calls are words filed in the database; no cut-off is given here.

Assays:
[1] = Induction of nitrous oxide release in MeOH/TBS buffer at pH 10 at 25 mM after 2 hrs by gas chromatographic analysis in presence of glutathione; assay type: physicochemical; settings: pH 10, 2 h, 25000 µM
In short: (§1)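 Compound (0.04 mmol, 25 mM) in a sealed, inert-gas-flushed flask with 0.8 mL solvent: MeOH plus 500 mM Tris (0.2 mM EDTA), 1:1, at pH 7.4 or 10.0, ± 50 mM GSH, 37 °C. Headspace N₂O measured by GC with electron-capture detection against a standard curve. Yield assumes 2 HNO → 1 N₂O; mean of n = 3; pH-10 runs ended near pH 9.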

[2] = Induction of nitrous oxide release in MeOH/TBS buffer at pH 10 at 25 mM after 2 hrs by gas chromatographic analysis; assay type: physicochemical; settings: pH 10, 2 h, 25000 µM; in short: as §1
[3] = Half life in phosphate buffer at pH 7.4 by spectrophotometric method; assay type: physicochemical
In short: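 Decay followed by loss of diazeniumdiolate absorbance near 245 nm in pH 7.4 phosphate buffer with 5% DMSO at 37 °C. Half-life obtained from linear regression of ln(A_t − A_∞) against time.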

[4] = Induction of nitrous oxide release in MeOH/TBS buffer at pH 7.4 at 25 mM after 0.5 hrs by gas chromatographic analysis; assay type: physicochemical; settings: pH 7.4, 0.5 h, 25000 µM; in short: as §1
[5] = Induction of nitrous oxide release in MeOH/TBS buffer at pH 7.4 at 25 mM after 2 hrs by gas chromatographic analysis; assay type: physicochemical; settings: pH 7.4, 2 h, 25000 µM; in short: as §1
[6] = Induction of nitrous oxide release in MeOH/TBS buffer at pH 10 at 25 mM after 0.5 hrs by gas chromatographic analysis in presence of glutathione; assay type: physicochemical; settings: pH 10, 0.5 h, 25000 µM; in short: as §1
[7] = Induction of nitrite release in phosphate buffer at pH 7.4 at 50 uM after 1.5 hrs by Griess reaction; assay type: physicochemical; settings: pH 7.4, 1.5 h
In short: (§2)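 Compound at 50 μM was incubated 1.5 h at 37 °C in phosphate buffer pH 7.4 or Tris buffer pH 10.0, both containing 5% DMSO. Nitrite was measured by Griess reaction and expressed as percent of the initial compound concentration; mean of n = 3.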

[8] = Induction of nitrous oxide release in MeOH/TBS buffer at pH 7.4 at 25 mM after 48 hrs by gas chromatographic analysis; assay type: physicochemical; settings: pH 7.4, 48 h, 25000 µM; in short: as §1
[9] = Induction of nitrous oxide release in MeOH/TBS buffer at pH 7.4 at 25 mM after 0.5 hrs by gas chromatographic analysis in presence of glutathione; assay type: physicochemical; settings: pH 7.4, 0.5 h, 25000 µM; in short: as §1
[10] = Induction of nitrous oxide release in MeOH/TBS buffer at pH 10 at 25 mM after 0.5 hrs by gas chromatographic analysis; assay type: physicochemical; settings: pH 10, 0.5 h, 25000 µM; in short: as §1
[11] = Induction of nitrite release in phosphate buffer at pH 10 at 50 uM after 1.5 hrs by Griess reaction; assay type: physicochemical; settings: Tris buffer, pH 10, 1.5 h, in the assay text read “Tris buffer” for “phosphate buffer”; in short: as §2
[12] = Induction of nitrous oxide release in MeOH/TBS buffer at pH 7.4 at 25 mM after 48 hrs by gas chromatographic analysis in presence of glutathione; assay type: physicochemical; settings: pH 7.4, 48 h, 25000 µM; in short: as §1
[13] = Induction of nitrous oxide release in MeOH/TBS buffer at pH 7.4 at 25 mM after 2 hrs by gas chromatographic analysis in presence of glutathione; assay type: physicochemical; settings: pH 7.4, 2 h, 25000 µM; in short: as §1
Mus musculus [14] = test: Antihypertensive activity in C57 mouse assessed as reduction of mean blood pressure at 22.5 mg/kg, po after 1 hr relative to control; assay type: functional
In short: (§3)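 Conscious C57 black mice dosed orally at 22.5 mg/kg (60.345 μmol/kg), vehicle water with 1% methylcellulose; vehicle-only controls (n = 6), treated n = 4 at 1 h, 5 at 3 h, 6 at 6 h. Noninvasive BP (systolic, diastolic; mean = average of the two) and heart rate read at 1, 3, 6 h; each value is the average of three consecutive readings per mouse.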

Mus musculus [15] = test: Effect on heart rate in C57 mouse at 22.5 mg/kg, po after 1 hr relative to control; assay type: ADME, organism-based; parameters: dose 22.5 mg/kg, route oral; settings: in vivo; in short: as §3
Mus musculus [16] = test: Antihypertensive activity in C57 mouse assessed as reduction of systolic blood pressure at 22.5 mg/kg, po after 3 hrs relative to control; assay type: functional, Artery; in short: as §3
Heart [17] = test: Positive inotropic activity in C57BL/6 mouse Langendorff perfused heart assessed as rate of contraction at 100 uM measured for 20 mins; assay type: functional
In short: (§4)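 Hearts from C57BL/6 mice perfused with Krebs-Henseleit buffer. After 20 min stabilisation with buffer, hearts were perfused with test compound (100 μM) or isoproterenol (100 μM, positive inotropic control) for 20 min. Heart rate, diastolic and systolic rates, and left ventricular developed pressure were recorded. Baseline contractile function was measured as LVDP.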

Heart [18] = test: Positive inotropic activity in C57BL/6 mouse Langendorff perfused heart assessed as rate of relaxation at 100 uM measured for 20 mins; assay type: functional; in short: as §4
Heart [19] = test: Effect on heart rate in C57BL/6 mouse Langendorff perfused heart at 100 uM measured for 20 mins; assay type: ADME, tissue-based
In short: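 C57BL/6 mouse hearts perfused with Krebs–Henseleit buffer, stabilized 20 min, then perfused 20 min with compound at 100 μM; isoproterenol 100 μM as positive inotropic control. Heart rate, LVDP and rates of contraction and relaxation recorded.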

Mus musculus [20] = test: Antihypertensive activity in C57 mouse assessed as reduction of diastolic blood pressure at 22.5 mg/kg, po after 1 to 6 hrs relative to control; assay type: functional, organism-based; parameters: dose 22.5 mg/kg; settings: Artery, in the assay text read “after 3 to 6 hrs” for “after 1 to 6 hrs”; in short: as §3
Mus musculus [21] = test: Effect on heart rate in C57 mouse at 22.5 mg/kg, po after 6 hrs relative to control; assay type: ADME, organism-based; parameters: dose 22.5 mg/kg, route oral; settings: in vivo; in short: as §3
Mus musculus [22] = test: Antihypertensive activity in C57 mouse assessed as reduction of mean blood pressure at 22.5 mg/kg, po after 6 hrs relative to control; assay type: functional; in short: as §3
Mus musculus [23] = test: Antihypertensive activity in C57 mouse assessed as reduction of systolic blood pressure at 22.5 mg/kg, po after 6 hrs relative to control; assay type: functional, Artery; in short: as §3
Mus musculus [24] = test: Effect on heart rate in C57 mouse at 22.5 mg/kg, po after 3 hrs relative to control; assay type: ADME, organism-based; parameters: dose 22.5 mg/kg, route oral; settings: in vivo; in short: as §3
Heart [25] = test: Positive inotropic activity in C57BL/6 mouse Langendorff perfused heart assessed as left ventricular developed pressure at 100 uM measured for 20 mins; assay type: functional; in short: as §4
[26] = Induction of nitroxyl release in 7.5% DMSO and 92.5% phosphate buffer at pH 7.4 at 200 uM after 48 hrs by LC-MS analysis; assay type: physicochemical; settings: pH 7.4, 48 h
In short: (§5)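 Donor at 200 μM with 1 mM trapping phosphine in 7.5% DMSO/92.5% phosphate buffer pH 7.4, 37 °C, with 5.05 μM 4-hydroxybenzophenone internal standard. Quenched with H₂O₂ after 2 or 48 h, dried, taken up in MeOH. HNO-derived amide quantified by LC–MS (ESI negative) from a standard curve; percent of 1 mol HNO/mol; mean of triplicates.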

Mus musculus [27] = test: Antihypertensive activity in C57 mouse assessed as reduction of mean blood pressure at 22.5 mg/kg, po after 3 hrs relative to control; assay type: functional; in short: as §3
Mus musculus [28] = test: Antihypertensive activity in C57 mouse assessed as reduction of systolic blood pressure at 22.5 mg/kg, po after 1 hr relative to control; assay type: functional, Artery; in short: as §3
[29] = Induction of nitroxyl release in 7.5% DMSO and 92.5% phosphate buffer at pH 7.4 at 200 uM after 2 hrs by LC-MS analysis; assay type: physicochemical; settings: pH 7.4, 2 h; in short: as §5

Structure (SMILES)	Activity [1] [%]	Activity [2] [%]	half-life [3] [min]	Activity [4] [%]	Activity [5] [%]	Activity [6] [%]	Activity [7] [%]	Activity [8] [%]	Activity [9] [%]	Activity [10] [%]	Activity [11] [%]	Activity [12] [%]	Activity [13] [%]	Activity [26] [%]	Activity [29] [%]	also measured
COS(=O)(=O)CCO/N=[N+](\[O-])NC(C)C	1.3	15.1	1030	1.4	1.9	1.2	10.6	1.9	0.2	16.7	42	0.2	0.4			
CC(C)N/[N+]([O-])=N/OCCS(C)(=O)=O	2.2	62.2	918	0.5	1.6	0.4	1.8	10.4	1.3	52.9	26	0.1	0.9	61.4	51.2	mean blood pressure (Mus musculus [14]): 95.4 mmHg; Activity (Mus musculus [15]): 531 bpm; systolic blood pressure (Mus musculus [16]): 103.4 mmHg; Activity (Heart [17]): 5698 cmH2O/ms; Activity (Heart [18]): -5330 cmH2O/ms; Activity (Heart [19]): 269 bpm; Activity (Mus musculus [20]): Active; Activity (Mus musculus [21]): 442 bpm; mean blood pressure (Mus musculus [22]): 87.5 mmHg; systolic blood pressure (Mus musculus [23]): 114.4 mmHg; Activity (Mus musculus [24]): 488 bpm; Activity (Heart [25]): 187 cmH2O; mean blood pressure (Mus musculus [27]): 83.6 mmHg; systolic blood pressure (Mus musculus [28]): 120.2 mmHg
CC(C)N[N+]([O-])=N[O-].[Na+]	9.5	5.7	2.3	9.4	8.3	8.5	62	7	6.1	5.9	36	6.8	7.4	5.1	5.4	
CC(C)NCC(O)c1ccc(O)c(O)c1 (configuration not stated) [ISOPROTERENOL]																Activity (Heart [17]): 5330 cmH2O/ms; Activity (Heart [18]): -5882 cmH2O/ms; Activity (Heart [19]): 334 bpm; Activity (Heart [25]): 157 cmH2O
CC(C)N/[N+]([O-])=N/OCCS(=O)(=O)NOCc1ccccc1	30.3	61.3	396	3.8	9.7	24.2	6	27.5	0.3	56.8	24	0.8	0.4	55.4	47.3	
[Na+].[Na+].[O-][N+]([O-])=NO [ANGELI'S SALT]														85.7	85.9	
CONS(=O)(=O)CCO/N=[N+](\[O-])NC(C)C	29	62.9	534	5.9	12.9	17.3	0.8	33.5	0.4	52.6	10.4	1.8	0.5	51.3	46.2	
CC(C)N/[N+]([O-])=N/OCS(C)(=O)=O							0.4				4.6			4	0.31	
CC(C)N(C(=O)OC(C)(C)C)/[N+]([O-])=N/OCCS(C)(=O)=O							28.6				25.4			7.2	5.1	
CC(=O)OCO/N=[N+](\[O-])NC(C)C			41													
